Screening data (PubChem)
A selection: hits, their analogues and other compounds. The true share with any hit is near 4%.
NTR1 agonist: agonists of human NTR1, primary screen, imaging, U2OS cells, beta-arrestin-GFP, high content; activation, % at 20 µM; hit rate 0.17% among 330,000; Neurotensin receptor type 1 (Homo sapiens), P30989; NTR1-U2OS beta-arrestin-GFP spot imaging, agonist mode; AID 493036, 2011;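 active means activation at or above 40% of the spot to cytoplasm intensity ratio, with at least 20 cells analyzed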;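 further: 0% = DMSO without peptide and 100% = 100 nM NTR1 peptide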
Target sequence (P30989 whole entry, looked up): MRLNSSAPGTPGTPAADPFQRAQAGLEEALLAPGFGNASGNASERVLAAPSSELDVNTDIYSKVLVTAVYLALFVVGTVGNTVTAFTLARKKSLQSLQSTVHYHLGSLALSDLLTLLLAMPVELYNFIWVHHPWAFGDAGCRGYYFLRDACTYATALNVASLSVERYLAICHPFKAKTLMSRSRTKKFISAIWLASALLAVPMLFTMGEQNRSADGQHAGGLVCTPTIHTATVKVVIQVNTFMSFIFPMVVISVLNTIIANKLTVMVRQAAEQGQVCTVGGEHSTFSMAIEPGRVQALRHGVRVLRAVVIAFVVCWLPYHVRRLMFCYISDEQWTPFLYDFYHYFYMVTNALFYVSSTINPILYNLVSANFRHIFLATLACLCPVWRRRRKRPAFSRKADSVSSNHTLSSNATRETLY
OX1R antag-1: antagonists of human orexin 1 receptor (OX1R) | Orexin/Hypocretin receptor type 1 (Homo sapiens), O43613 | OX1R-expressing cells, FRET antagonist read-out | inhibition, % at 6.6 µM | hit rate 1.8% among 330,000 | AID 485270, 2010; in the data active means inhibition mostly above about 38%, no sharp cut-off; inactive means mostly below about 40%;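 further: 0% = agonist challenge alone and 100% = reference antagonist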
CHO parental Ca: ATP-evoked calcium signal inhibitors, parental CHO, primary screen, counter-screen for OX1R antagonist project, cell-based, fluorescence, Fluo-8 calcium dye; AID 463079, 2010; inhibition, % at 5.6 µM; hit rate 0.63% among 330,000; parental CHO-K1, ATP-induced calcium, Fluo-8 fluorescence;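 active means inhibition above that plate's mean sample inhibition plus 3 SD, cut at about 26% in these data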;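 further: 0% = ATP-challenged DMSO wells and 100% = DMSO wells without ATP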
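Test system: untransfected parental CHO cell line. Compound: one dose, 5.6 µM nominal. Detection: intracellular calcium via Fluo-8 no-wash fluorescent dye. Measure: % inhibition. Benchmarks: ATP-challenged DMSO wells low, unchallenged DMSO wells high.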
TAAR1 antagonist: human TAAR1 antagonists, primary screen, Fluo-8 calcium fluorescence, CHO RD-HGA16 cells; antagonist; AID 624466, 2012; Trace amine-associated receptor 1 (Homo sapiens), Q96RJ0; hit rate 1.5% among 360,000; inhibition, % at 3 µM;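 active means inhibition above a per-plate cutoff, the mean inhibition of test compounds on that plate plus 3 SD, cut at about 49% in these data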;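 further: 0% = DMSO plus EC80 beta-PEA response and 100% = DMSO alone without agonist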
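Assay system: RD-HGA16 CHO cells with stable hTAAR1 and Gα16 / Reagent: EC80 β-phenethylamine stimulus / Doses: 3 µM, single point / Timing: dye loading 75 min at 37 °C, then 30 min room temperature / Measured by: Fluo-8 intracellular calcium dye fluorescence, real-time kinetic reads / Controls: vehicle wells and EC80 agonist wells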
OX1R antag-2: OX1R (HCRTR1) antagonists, primary screen, fluorescence, CHO/OX1R cells, Fluo-8 calcium, orexin A. Orexin/Hypocretin receptor type 1 (Homo sapiens), O43613. Fluo-8 calcium fluorescence. inhibition, % at 5 µM. hit rate 0.43% among 330,000. AID 434989, 2010;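 active means inhibition above its plate's threshold, mean inhibition of all tested compounds on the plate plus 3 SD, cut at about 37% in these data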;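 further: 0% = orexin A challenge wells and 100% = SB-334867-A antagonist wells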
TAAR1 ag: human TAAR1 agonists, primary screen, Fluo-8 calcium fluorescence, CHO RD-HGA16 cells | hit rate 0.99% among 360,000 | Trace amine-associated receptor 1 (Homo sapiens), Q96RJ0 | vehicle wells 0%, saturating PEA agonist 100% | activation, % at 3 µM;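 active means activation above the mean activation of all test compounds in the run plus 3 SD, cut at about 38% in these data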
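Signal – calcium-sensitive Fluo-8 signal, excitation 470-495, emission 515-575 nm · System – RD-HGA16 (CHO) cells co-expressing Gα16 and hTAAR1 · Incubation – 17-24 h seeding, 75 min 37 °C dye, 30 min RT · Compound dosing – 3 µM single concentration · Repeats – no replicates (n 1)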
OX1R HTRF conf: OX1R (HCRTR1) antagonists, confirmation, cell-based, HTRF | shares compounds with OX1R antag-1 | OX1R-expressing cells, HTRF antagonist assay | inhibition, % at 6.6 µM | hit rate 49% among 1,800; in the data active means inhibition above about 55%;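 further: CHO cells expressing OX1R stimulated with orexin A at about EC80; 0% = agonist challenge alone and 100% = reference antagonist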
CHO-K1 HTRF cnt: signal inhibition in parental CHO-K1 cells, counter-screen for OX1R antagonist project, cell-based, HTRF. shares compounds with OX1R antag-1. HTRF counterscreen. inhibition, % at 6.6 µM. hit rate 48% among 1,800. AID 493232, 2011; in the data active means inhibition above about 17%;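 further: 0% = agonist challenge with vehicle and 100% = vehicle alone without agonist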
Numbers without * were called inactive; . = not tested or not shown; ! = not confirmed by another sample.

SMILES	NTR1 agonist	OX1R antag-1	CHO parental Ca	TAAR1 antagonist	OX1R antag-2	TAAR1 ag	OX1R HTRF conf	CHO-K1 HTRF cnt
Cc1c(NC(=O)C(C)OC(=O)c2ccc([N+](=O)[O-])s2)c(=O)n(-c2ccccc2)n1C (stereo not drawn)	0	118*	3	-2	-11	3	71*	81*
CC(=O)c1ccc(NC(=O)Nc2ccc3c(c2)N(C)C(=O)CS3)cc1	3	79*	-1	76*	-15	44*	19	11
Cc1ccccc1NC(=O)c1cc2ccccc2o1	2	-5	-8	2	-16	1	.	.
N#C/C(=C\c1ccc([N+](=O)[O-])cc1)c1ccccn1	4	121*	-14	4	-7	-2	53	51*
NS(=O)(=O)c1ccc(O)c(NC(=O)c2ccc([N+](=O)[O-])cc2)c1	1	92*	-2	-17	-12	3	41	47*
O=C(COC(=O)/C=C/c1ccccc1)Nc1ccc2c(c1)OCCO2	0	-1	-12	-3	-8	4	.	.
O=C1[C@H](Cc2ccccc2)NCC=CC[C@H](c2ccco2)N1Cc1ccccc1	.	.	.	42	.	13	.	.
CC(C)OCCCNC(=O)c1ccc2c(c1)S(=O)(=O)c1ccccc1C2=O	-1	85*	-11	14	-15	4	45	41*
Cc1ccc(Nc2cc(C)nc(-c3ccccc3O)n2)cc1	7	28	-7	21	-14	11	.	.
CCOc1ccc(NC2OCC(O)C(O)C2O)c([N+](=O)[O-])c1 (stereo not drawn)	-2	82*	-7	-1	-12	14	34	31*
Cc1ccc(NC2=C(Cl)C(=O)OC2OC(=O)c2ccccc2)c(C)c1 (stereo not drawn)	3	12	-1	12	-3	3	.	.
CC(=O)Cc1nsc(NC(=O)c2ccc(-c3ccc(Cl)c(C(F)(F)F)c3)o2)n1	-2	19	-1	.	-7	.	.	.
Cc1cccn2c(=O)c3cc(C(=O)NC(C)C)c(=N)n(Cc4ccncc4)c3nc12	2	84*	-14	-3	-27	-1	50	57*
COc1cccc(OC)c1Nc1nc(C)nc2c1nnn2Cc1ccccc1Cl	-2	21	-26	-29	-25	-1	.	.
CCC(C(=O)NC1CCCC1)n1c2ccccc2c2nc(=O)cc(C)n21 (stereo not drawn)	.	.	.	-6	.	0	.	.
Cc1c(Cl)cccc1NC(=O)c1cc(-c2ccccc2O)n[nH]1	10	81*	4	30	7	14	24	15
O=C(N/N=C/c1ccncc1)c1cc([N+](=O)[O-])cc([N+](=O)[O-])c1	0	86*	-8	-13	-20	6	50	74*
COc1ccccc1C(=O)N1CCN(C(=O)[C@H]2O[C@@H](n3cnc(C(N)=O)n3)[C@H](O)[C@@H]2O)CC1	.	.	.	-7	.	1	.	.
CCCn1c(SCC(=O)NCCc2ccccc2)nnc1-c1ccccn1	3	38	-18	-15	-17	6	.	.
COC(=O)c1cc(C(=O)OCC(=O)NC2CCS(=O)(=O)C2)cc([N+](=O)[O-])c1 (stereo not drawn)	-2	84*	-12	-21	-14	1	43	47*
COc1ccc(NC(=O)Nc2ccc3c(c2)C(=O)N([C@@H](C)CO)C[C@@H](C)[C@@H](CN(C)S(=O)(=O)c2cccs2)O3)cc1	-1	9	-9	-2	-6	2	.	.
CC(=O)Nc1ccc(C(=O)NNC(=O)c2cc([N+](=O)[O-])cc([N+](=O)[O-])c2)cc1	0	80*	-11	-7	-3	7	49	73*
O=C(CSc1ncn[nH]1)Nc1c(Br)cc([N+](=O)[O-])cc1Br	1	96*	-1	-4	-5	2	41	45*
Cn1cnnc1Sc1ccc(C(=O)OCC(=O)NCC(F)(F)F)cc1[N+](=O)[O-]	2	78*	9	-13	-7	-1	30	43*
CN(C)S(=O)(=O)c1cccc(NC(=O)c2ccc(S(=O)(=O)N3CCCCC3)cc2)c1	1	8	4	11	-13	7	.	.
SMILES	NTR1 agonist	OX1R antag-1	CHO parental Ca	TAAR1 antagonist	OX1R antag-2	TAAR1 ag	OX1R HTRF conf	CHO-K1 HTRF cnt
CN(C)c1ccc(/C=c2\sc3n(c2=O)CCCN=3)cc1	-3	116*	-11	3	-13	18	36	31*
CCCc1nnc(N2C(=O)c3cccc4cccc(c34)C2=O)s1	0	103*	-2	-6	-17	3	40	37*
NC(=O)c1c(NC(=O)Cn2cc([N+](=O)[O-])cn2)sc2c1CCCC2	1	101*	-2	-8	-18	7	18	7
COc1ccc(NC(=O)C2(C)CCN2Cc2csc3ccccc23)cc1OC (stereo not drawn)	.	.	.	23	.	1	.	.
NC(=O)/C(=C\c1ccc([N+](=O)[O-])o1)c1ccco1	.	.	.	-12	.	0	.	.
Cc1cc(/C=N/n2c(COc3ccccc3)nc3ccccc3c2=O)c(O)c([N+](=O)[O-])c1	2	92*	-18	41	-18	0	37	12
Cc1cc[n+](-c2nc3ccccc3nc2C(=C=[N-])C#N)cc1	1	121*	-6	7	0	6	40	63*
O=C(NCCN1CCC(n2c(=O)[nH]c3ccccc32)CC1)c1ccc(OC(F)(F)F)cc1	.	.	.	3	.	4	.	.
C#CCN1C=CC(=O)[C@@H](OC(=O)Nc2ccc(C)cc2)[C@H]1c1ccccc1Br	.	.	.	-19	.	3	.	.
O=C(N/N=C/c1ccc(Br)o1)c1cc([N+](=O)[O-])cc([N+](=O)[O-])c1	0	81*	-17	20	-7	1	37	56*
Fc1ccc(F)c(NC(=S)NCCc2ccccc2)c1	0	38	11	8	-7	3	.	.
O=C(Nc1ccc2nsnc2c1)N1CCCCCC1	2	87*	-8	10	-3	0	35	27*
